pIC50: −log10 of the molar value.
Assays:
[1] = target: T1, Polyunsaturated fatty acid 5-lipoxygenase (Homo sapiens, UniProt P09917); test: Inhibition of human neutrophil 5-lipoxygenase
T1 sequence (P09917 whole entry): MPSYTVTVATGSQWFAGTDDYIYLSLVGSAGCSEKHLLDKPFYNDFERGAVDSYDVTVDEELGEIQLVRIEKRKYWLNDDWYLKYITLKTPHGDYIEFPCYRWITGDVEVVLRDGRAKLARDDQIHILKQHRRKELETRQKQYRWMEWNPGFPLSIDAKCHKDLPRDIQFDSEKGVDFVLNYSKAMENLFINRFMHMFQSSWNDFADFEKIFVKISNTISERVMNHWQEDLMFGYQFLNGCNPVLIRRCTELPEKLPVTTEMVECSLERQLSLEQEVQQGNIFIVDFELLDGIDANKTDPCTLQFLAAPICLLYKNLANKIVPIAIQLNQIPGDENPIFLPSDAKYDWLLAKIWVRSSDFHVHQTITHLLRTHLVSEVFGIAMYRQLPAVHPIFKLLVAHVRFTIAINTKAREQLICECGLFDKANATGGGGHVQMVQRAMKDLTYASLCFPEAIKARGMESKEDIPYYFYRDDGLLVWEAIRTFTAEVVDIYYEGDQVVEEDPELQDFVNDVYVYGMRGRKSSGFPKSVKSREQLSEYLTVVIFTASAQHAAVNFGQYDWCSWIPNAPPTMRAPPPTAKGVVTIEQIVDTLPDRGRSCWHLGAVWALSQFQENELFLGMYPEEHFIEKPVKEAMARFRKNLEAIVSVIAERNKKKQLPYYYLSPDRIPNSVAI

Cavia porcellus [2] = test: Inhibition of antigen-induced leukotriene-mediated bronchoconstriction in conscious guinea pig at the dose of 30mg/Kg, ip.; type: functional
Outline: (§1)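 Male Hartley guinea pigs (250–300 g), actively ovalbumin-sensitized, fasted 18 h, anesthetized, pleural pressure transducer fitted. Dosed 60 min before aerosolized ovalbumin challenge with pyrilamine (10 mg/kg ip), indomethacin (10 mg/kg ip) and test agent (ip as 5% Tween 80 suspension). Head-out plethysmography after recovery; Cdyn mean change from baseline over 5–15 min post-challenge vs controls; 5–10 animals per dose; Dunnett's test.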

Cyclooxygenase [3] = target: T2, Cyclooxygenase (Homo sapiens, UniProt P35354+P23219); test: Inhibition of human platelet Prostaglandin G/H synthase
[4] = target: T3, Polyunsaturated fatty acid 5-lipoxygenase (Homo sapiens) (UniProt P09917); test: Inhibition of human neutrophil 5-lipoxygenase at the concentration of 0.1 uM
T3 sequence (whole entry): T1 sequence (P09917 whole entry)
Outline: (§2)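 5-LO activity measured in human peripheral blood leukocytes. Percent inhibition at a single test concentration is compared with untreated control, with significance by ANOVA and Tukey's multiple comparisons test (p < 0.05).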

[5] = target: T3, Polyunsaturated fatty acid 5-lipoxygenase (Homo sapiens); test: (§3) Inhibition of human neutrophil 5-lipoxygenase at the concentration of 1 uM; outline: as §2
Cyclooxygenase [6] = target: T2, Cyclooxygenase; test: (§4) Inhibition of human platelet Prostaglandin G/H synthase at the concentration of 10 uM; type: functional
Outline: (§5)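 CO activity measured in human platelets. Percent inhibition at a single test concentration is compared with untreated control, with significance by ANOVA and Tukey's multiple comparisons test (p < 0.05).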

Cyclooxygenase [7] = target: T2, Cyclooxygenase; test: (§6) Inhibition of human platelet Prostaglandin G/H synthase at the concentration of 1 uM; type: functional; outline: as §5
Cavia porcellus [8] = test: Inhibition of antigen-induced leukotriene-mediated bronchoconstriction in conscious guinea pig at the dose of 30mg/Kg, ip; type: functional; outline: as §1
[9] = as §4; outline: as §5
Cyclooxygenase [10] = target: T2, Cyclooxygenase; test: as §6; outline: as §5
Cavia porcellus [11] = organism: Cavia porcellus; test: Inhibition of cell influx (total cells) in guinea pig; type: functional
Outline: (§7)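 Male Hartley guinea pigs (250–300 g), ovalbumin-sensitized, fasted, pretreated 60 min before challenge with pyrilamine (10 mg/kg ip), indomethacin (10 mg/kg ip) and test agent (ip as 5% Tween 80 suspension). Challenged with aerosolized ovalbumin; 4 h later anesthetized and exsanguinated for late-phase inflammatory cell influx counts (total cells, PMN).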

Cavia porcellus [12] = test: Inhibition of antigen-induced ileukotriene-mediated bronchoconstriction in conscious guinea pig at the dose of 300mg/Kg, po.; type: functional
Cavia porcellus [13] = test: Inhibition of antigen-induced leukotriene-mediated bronchoconstriction in conscious guinea pig at the dose of 100mg/Kg, po.; type: functional
Cavia porcellus [14] = test: Inhibition of antigen-induced leukotriene-mediated bronchoconstriction in conscious guinea pig at the dose of 30mg/Kg, po.; type: functional
Cavia porcellus [15] = test: Inhibition of antigen-induced leukotriene-mediated bronchoconstriction in conscious guinea pigat the dose of 100mg/Kg, ip; type: functional; outline: as §1
Cavia porcellus [16] = organism: Cavia porcellus; test: Inhibition of cell influx (PMN) in guinea pig; type: functional; outline: as §7
[17] = target: T3, Polyunsaturated fatty acid 5-lipoxygenase (Homo sapiens); test: as §3; type: functional; outline: as §2
[18] = target: T3, Polyunsaturated fatty acid 5-lipoxygenase (Homo sapiens); test: Inhibition of lipoxygenase at the concentration of 0.1 uM; outline: as §2
[19] = target: T3, Polyunsaturated fatty acid 5-lipoxygenase (Homo sapiens); test: Inhibition of lipoxygenase at the concentration of 1 uM; outline: as §2
Cavia porcellus [20] = test: Inhibition of antigen-induced leukotriene-mediated bronchoconstriction in conscious guinea pig at the dose of 10mg/Kg, ip; type: functional; outline: as §1

Structure (SMILES) | pIC50 [1] | IC50 (Cyclooxygenase [3]) [nM] | inhibition in vivo at 30 mg/kg (Cavia porcellus [8]) [%] | further results
Cc1ccc(/C=C/c2cc(C)c(O)c(C)c2)cc1 | 6.54 | 3200 |  | inhibition in vivo at 30 mg/kg (Cavia porcellus [2]): 59%
CCc1cc(/C=C/c2cccnc2)cc(CC)c1O | > 6.00 | < 10000 |  | inhibition [4]: 36%; inhibition [5]: 86%; inhibition (Cyclooxygenase [6]): 82%; inhibition (Cyclooxygenase [7]): 20%
Cc1cc(/C=C/c2ccsc2)cc(C)c1O | 7.35 | < 10000 | 26 | inhibition [9]: 96%; inhibition (Cyclooxygenase [10]): 38%
CC(C)(C)c1cc(/C=C/c2cccnc2)cc(C(C)(C)C)c1O | 5.77 |  |  | Inhibition (Cavia porcellus [11]): 0%; inhibition in vivo at 300 mg/kg (Cavia porcellus [12]): 7.7%; inhibition in vivo at 100 mg/kg (Cavia porcellus [13]): -2%; inhibition in vivo at 30 mg/kg (Cavia porcellus [14]): -24%; inhibition in vivo at 100 mg/kg (Cavia porcellus [15]): 10%; Inhibition (Cavia porcellus [16]): 0%
CCCc1cc(/C=C/c2cccs2)cc(OC)c1O | 7.07 | 1300 | 57 | Inhibition (Cavia porcellus [11]): 77%; Inhibition (Cavia porcellus [16]): 54%
Cc1cc(/C=C/c2ccccc2C(=O)O)cc(C)c1O | < 6.00 | > 10000 |  | inhibition [17]: 12%; inhibition [9]: 25%; inhibition (Cyclooxygenase [10]): 16%
Cc1cc(/C=C/c2ccc(F)cc2)cc(C)c1O [ENOFELAST] | 6.92 | 1300 |  | inhibition in vivo at 30 mg/kg (Cavia porcellus [2]): 43%
COc1ccc(/C=C/c2cc(C)c(O)c(C)c2)cc1 | 7.04 | 1500 | 28 | 
Cc1cc(/C=C/c2cc(F)cc(F)c2)cc(C)c1O | > 6.00 | 1000 |  | inhibition [18]: 6%; inhibition [19]: 81%; inhibition [9]: 74%; inhibition (Cyclooxygenase [10]): 50%
COc1cc(/C=C/c2cccs2)cc(C)c1O | 7.07 | 3100 | 41 | 
CCc1cc(/C=C/c2cccs2)cc(OC)c1O | 7.05 | 1400 | 51 | 
CCCC/C(=C\c1cc(C)c(O)c(C)c1)c1ccc(F)cc1 | > 6.00 | 1000 |  | inhibition [18]: 17%; inhibition [19]: 93%; inhibition [9]: 86%; inhibition (Cyclooxygenase [10]): 52%
Cc1cc(/C=C/c2cccs2)cc(C)c1O | 7.27 | 780 | 70.3 | Inhibition (Cavia porcellus [11]): 78%; inhibition in vivo at 10 mg/kg (Cavia porcellus [20]): 34.5%; Inhibition (Cavia porcellus [16]): 95%
Cc1cccc(/C=C/c2cc(C)c(O)c(C)c2)c1 | 6.89 | 2500 |  | inhibition in vivo at 30 mg/kg (Cavia porcellus [2]): 49%
